We go through 19 compounds from ChEMBL document CHEMBL1143996, “Toward the development of chemoprevention agents (III): synthesis and anti-inflammatory activities of a new class of 5-glycylamino-2-substituted-phenyl-1,3-dioxacycloalkanes” (Bioorg Med Chem, 2008).

Structures are written as SMILES.

By inhibition in vivo is commonly meant the share of the control response that was lost under treatment.

In data set [1] the test system is Mus musculus. The data set is described as follows: Toxicity assessed as tail bleeding in Kunming mouse at 200 mg/kg, po after 60 mins. It is filed as organism-based. Also noted: dose 200 mg/kg, route oral. The following applies: in vivo, 1 h. The procedure, abridged:
(§1)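 Male mice (18–22 g) given a single oral dose, normal saline vehicle, n = 10. At set times after dosing, mouse restrained in a tube holder with tail protruding and a 2-mm tail cut made. Blood wiped away every 30 s until bleeding stopped; bleeding time recorded in s and compared with pre-dose values.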

In data set [2] the test system is Mus musculus. The data set is described as follows: Toxicity assessed as tail bleeding in Kunming mouse at 200 mg/kg, po after 30 mins. In kind it is organism-based. Details: dose 200 mg/kg, route oral. The following applies: in vivo, 0.5 h. The procedure, abridged:
as §1

Data set [3] deals with Mus musculus. The data set can be described thus: Toxicity assessed as tail bleeding in Kunming mouse at 200 mg/kg, po after 15 mins. Conditions: in vivo, 0.25 h. In kind it is organism-based. Details: dose 200 mg/kg, route oral. The procedure, abridged:
as §1

Data set [4] relates to Mus musculus. The data set can be described thus: Toxicity assessed as tail bleeding in Kunming mouse at 200 mg/kg, po after 5 mins. It is filed as organism-based. Details: dose 200 mg/kg, route oral. The following applies: in vivo. Put shortly:
as §1

Data set [5] concerns Mus musculus. The data set is described as follows: Antiinflammatory activity in Kunming mouse assessed as inhibition of xylene-induced ear edema at 20 mg/kg, po. In kind it is functional.
Data set [6] deals with Mus musculus. The data set can be described thus: Antiinflammatory activity in Kunming mouse assessed as inhibition of xylene-induced ear edema at 30 mg/kg, po. In kind it is functional. Put shortly:
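Male Kunming mice, 12 per group (tables give n = 11), dosed orally by gavage as a suspension in 0.5% carboxymethyl cellulose; CMC alone as vehicle control. After 30 min, 0.03 mL xylene applied to both surfaces of the right ear, with the left ear as control.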

As for `C[C@H]1O[C@@H](c2cccc([N+](=O)[O-])c2)OC[C@H]1NC(=O)CN`, the Time in data set [1] was 2 min; in data set [2], 1.98 min; in data set [3], 2.01 min; in data set [4], 2.01 min.

With `NCC(=O)N[C@H]1CCO[C@@H](c2cccc([N+](=O)[O-])c2)OC1`, the Time amounted to 1.99 min in data set [1], 2.05 min in data set [2], 1.99 min in data set [3] and 1.99 min in data set [4].

For `NCC(=O)N[C@H]1CCO[C@@H](c2ccc(Cl)cc2)OC1`, the Time in data set [1] worked out at 2 min; in data set [2], 2.01 min; in data set [3], 2.01 min; in data set [4], 1.99 min.

For the compound `NCC(=O)N[C@H]1CO[C@@H](c2ccc([N+](=O)[O-])cc2)OC1`, the Time in data set [1] stood at 2.02 min; in data set [2] it was 2.04 min; in data set [3] it was 2.01 min; in data set [4], 2.02 min.

Regarding `NCC(=O)N[C@H]1CCO[C@H](c2ccc([N+](=O)[O-])cc2)OC1`, the Time in data set [1] was 1.99 min; in data set [2] it was 2 min; in data set [3] it was 2.01 min; in data set [4], 2.01 min.

On to `C[C@H]1O[C@@H](c2ccc(Cl)cc2)OC[C@H]1NC(=O)CN`, for which the Time came to 2.01 min in data set [1], 2 min in data set [2], 2.01 min in data set [3] and 2.04 min in data set [4].

As to `NCC(=O)N[C@H]1CO[C@@H](c2cccc([N+](=O)[O-])c2)OC1`, the Time was 2.02 min in data set [1], 2.04 min in data set [2], 2 min in data set [3] and 2 min in data set [4].

As to `NCC(=O)N[C@H]1CO[C@@H](c2ccc(Cl)cc2)OC1`, the Time in data set [1] turned out to be 2 min; in data set [2] it was 2 min; in data set [3] it was 2.01 min; in data set [4] it was 2.01 min.

`C[C@H]1O[C@@H](c2ccc([N+](=O)[O-])cc2)OC[C@H]1NC(=O)CN`: the Time in data set [1] was determined as 2.01 min; in data set [2] it was 1.98 min; in data set [3] it was 2.02 min; in data set [4], 2 min.

On to `Cc1ccc([C@H]2OC[C@@H](NC(=O)CN)CO2)cc1`, for which the Time was 2 min in data set [1], 1.99 min in data set [2], 2 min in data set [3] and 2 min in data set [4].

Turning to `NCC(=O)N[C@H]1CO[C@@H](c2ccccc2)OC1`, the Time in data set [1] is 2.01 min; in data set [2], 2.02 min; in data set [3] it was 2 min; in data set [4] it was 2 min.

In the case of `C[C@H]1O[C@@H](c2ccccc2)OC[C@H]1NC(=O)CN`, the Time in data set [1] was found to be 2.03 min; in data set [2], 2.01 min; in data set [3], 2 min; in data set [4], 2.02 min.

Consider `C[C@H]1O[C@@H](c2ccc([N+](=O)[O-])cc2)OC[C@H]1N`, for which the inhibition in vivo at 20 mg/kg in data set [5] worked out at 78.5%.

Take `NCC(=O)N[C@H]1CCO[C@H](c2cccc([N+](=O)[O-])c2)OC1`: the Time was determined as 2.02 min in data set [1], 2 min in data set [2], 2 min in data set [3] and 2.02 min in data set [4].

Regarding `CC(=O)Oc1ccccc1C(=O)O` [ASPIRIN], in data set [6], the inhibition in vivo at 30 mg/kg was determined as 40.7%.

Take `NCC(=O)N[C@H]1CCO[C@H](c2ccc(Cl)cc2)OC1`: the Time worked out at 1.99 min in data set [1], 2 min in data set [2], 1.99 min in data set [3] and 2.02 min in data set [4].

On to `NCC(=O)N[C@H]1CCO[C@@H](c2ccc([N+](=O)[O-])cc2)OC1`, for which the Time was 1.99 min in data set [1], 2 min in data set [2], 2.05 min in data set [3] and 2 min in data set [4].

On to `C[C@H]1O[C@@H](c2ccc(Cl)cc2)OC[C@H]1N`, for which, in data set [5], the inhibition in vivo at 20 mg/kg is 66.7%.

As for `Cc1ccc([C@H]2OC[C@@H](NC(=O)CN)[C@@H](C)O2)cc1`, the Time came out at 2 min in data set [1], 2.02 min in data set [2], 2.04 min in data set [3] and 2 min in data set [4].
